From ChEMBL document CHEMBL1123210, “Cycloheximide analogues as potential anticonvulsants” (J Med Chem, 1986)
Activity calls are given as the source filed them.

Assays:
[1] = test system: Mus musculus; assay: Compound was tested for subcutaneous pentylenetetrazole seizure test in mice after administration intraperitoneally at 0.5 hr; IA is Inactive; assay type: functional, organism-based
[2] = test system: Mus musculus; assay: Inhibition of subcutaneous pentylenetetrazole induced seizures in mice 4 hr following i.p. administration; Inactive.; assay type: functional, organism-based
[3] = test system: Mus musculus; assay: Compound was tested for maximal electroshock seizure test in mice 0.5 hr after administration; IA is Inactive; assay type: functional, organism-based
[4] = test system: Mus musculus; assay: Inhibition of maximal electroshock induced seizures in mice 4 hr after administration; Inactive.; assay type: functional, organism-based
[5] = organism: Mus musculus; assay: Number of mice exhibiting toxicity out of four (4) mice was measured by using rotarod test.; assay type: organism-based; details: in vivo
In short: (§1)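 Neurotoxicity was scored in the rotorod test in mice given doses up to 600 mg/kg. The value is the number of animals out of four showing toxicity. It was recorded for both the initial screen and the repeat pentylenetetrazol screen.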

[6] = test system: Mus musculus; assay: (§2) Compound was tested for maximal electroshock seizure test in mice 4 hr after administration; IA is Inactive; assay type: functional, organism-based
[7] = test system: Mus musculus; assay: (§3) Compound was tested for maximal electroshock seizure test in mice 0.5 hr after administration.; assay type: functional
[8] = test system: Mus musculus; assay: as §3; assay type: functional; remark: listed apart in the source
In short: (§4)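 Mice, four per dose level, screened at 30, 100, 300 and 600 mg/kg and read at 0.5 h and 4 h after dosing. End point is prevention of tonic hindlimb extension after maximal electroshock. Activity is the lowest dose at which at least one of four animals is protected.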

[9] = test system: Mus musculus; assay: as §2; assay type: functional, organism-based; in short: as §4; remark: listed apart in the source
[10] = test system: Mus musculus; assay: (§5) Compound was tested for subcutaneous pentylenetetrazole seizure test in mice after administration intraperitoneally at 0.5h.; assay type: functional
In short: (§6)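 Mice, four per dose level, screened at 30, 100, 300 and 600 mg/kg and read at 0.5 h and 4 h after dosing. End point is prevention of minimal threshold (clonic) seizures induced by pentylenetetrazol 85 mg/kg sc. Activity is the lowest dose at which at least one of four animals is protected.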

[11] = test system: Mus musculus; assay: (§7) Compound was tested for subcutaneous pentylenetetrazole seizure test in mice after administration intraperitoneally at 4h.; assay type: functional; in short: as §6
[12] = test system: Mus musculus; assay: (§8) Compound was tested for the lowest dose which protected half of the mice in pentylenetetrazole seizure test 0.5 hr after ip administration of the compound; assay type: functional
In short: (§9)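 Repeat pentylenetetrazol screen (85 mg/kg sc, clonic seizure end point) in four mice per dose, at 30, 100, 300 and 600 mg/kg, read at 0.5 h and 4 h. The value is the lowest dose at which at least half of the four animals were protected. A few cases were rescreened at 100, 250, 450 and 600 mg/kg or used only three animals.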

[13] = test system: Mus musculus; assay: (§10) Compound was tested for the lowest dose which protected half of the mice in pentylenetetrazole seizure test 4 hr after ip administration of the compound; assay type: functional; in short: as §9
[14] = test system: Mus musculus; assay: Number of mice exhibiting toxicity out of four (4) mice in repeated subcutaneous pentylenetetrazole seizure test was measured by using rotarod test; assay type: organism-based; details: in vivo; in short: as §1
[15] = test system: Mus musculus; assay: as §5; assay type: functional; remark: listed apart in the source
[16] = test system: Mus musculus; assay: as §8; assay type: functional; remark: listed apart in the source
In short: (§11)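 This was a repeat of the subcutaneous pentylenetetrazol screen in mice (85 mg/kg s.c.). Endpoint was prevention of clonic seizures, four animals per dose at 30, 100, 300 or 600 mg/kg. The value is the lowest dose at which at least half of the four animals were protected.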

[17] = test system: Mus musculus; assay: as §7; assay type: functional; remark: listed apart in the source
[18] = test system: Mus musculus; assay: Compound was tested for the lowest dose which protected half of the mice in pentylenetetrazole seizure test 0.5 hr after ip administration of the compound; IA is Inactive; assay type: functional, organism-based; in short: as §11
[19] = test system: Mus musculus; assay: Compound was tested for the lowest dose which protected half of the mice in pentylenetetrazole seizure test 4 hr after ip administration of the compound; IA is Inactive; assay type: functional, organism-based; in short: as §11
[20] = test system: Mus musculus; assay: as §10; assay type: functional; in short: as §11; remark: listed apart in the source
[21] = test system: Mus musculus; assay: Compound was tested for maximal electroshock seizure test in mice 0.5 hr after administration; IA is Inactivev; assay type: functional, organism-based
[22] = test system: Mus musculus; assay: Compound was tested for maximal electroshock seizure test in mice 4 hr after administration.; assay type: functional
[23] = test system: Mus musculus; assay: Compound was tested for subcutaneous pentylenetetrazole seizure test in mice after administration intraperitoneally at 4h.; IA is Inactive; assay type: functional, organism-based

Compound | scMet [1] | scMet [2] | MES [3] | MES [4] | Toxicity [5] | Toxicity [14] | scMet [15] | scMet [16] | also measured
C[C@@H]1CC(C2CC(CC(=O)NCc3ccccc3)CC(=O)O2)[C@@H](O)[C@@H](C)C1 (stereo not given in full) | inactive | inactive | inactive | inactive | – | – | – | – | –
C[C@H]1CCC(=O)C(C(=O)CC2CC(=O)N(C)C(=O)C2)C1 (stereo not given in full) | inactive | inactive | inactive | inactive | – | – | – | – | –
C[C@H]1CC(C(=O)CC2CC(=O)NC(=O)C2)C(=O)[C@@H](C)C1 (stereo not given in full) | inactive | inactive | inactive | inactive | – | – | – | – | –
C[C@H]1CCCC([C@H](O)CC2CC(=O)N(C)C(=O)C2)[C@H]1O (stereo not given in full) | inactive | inactive | – | – | 0 | – | – | – | MES [6]: inactive; MES [7]: 600 mg/kg
C[C@@H]1CC([C@H](O)CC2CC(=O)NC(=O)C2)C(=O)[C@@H](C)C1 (stereo not given in full) | – | – | – | – | 1 | 0 animals | – | – | MES [8]: 600 mg/kg; MES [9]: inactive; scMet [10]: 100 mg/kg; scMet [11]: 300 mg/kg; scMet [12]: 100 mg/kg; scMet [13]: 300 mg/kg
CN1C(=O)CC(C[C@@H](O)C2CCCC[C@@H]2O)CC1=O (stereo not given in full) | inactive | inactive | inactive | inactive | – | – | – | – | –
C[C@H]1CCC(=O)C(C(=O)CC2CC(=O)NC(=O)C2)C1 (stereo not given in full) | inactive | inactive | inactive | inactive | – | – | – | – | –
CN1C(=O)CC(CC(=O)C2CCCCC2=O)CC1=O (stereo in doubt; 2e) | inactive | inactive | inactive | inactive | – | – | – | – | –
O=C1CC(CC(=O)C2CCCCC2=O)CC(=O)N1 (stereo not given) | – | inactive | inactive | inactive | 0 | – | 600 mg/kg | 600 mg/kg | –
C[C@H]1CC([C@H](O)CC2CC(=O)N(C)C(=O)C2)[C@@H](O)[C@@H](C)C1 (stereo not given in full) | inactive | inactive | – | inactive | 0 | – | – | – | MES [7]: 600 mg/kg
C[C@@H]1CCc2c(c(CC3CC(=O)NC(=O)C3)nn2-c2ccccc2)C1 | inactive | – | inactive | inactive | 0 | – | – | – | scMet [17]: 30 mg/kg; MES [18]: inactive
C[C@H]1CC[C@H](O)C([C@H](O)CC2CC(=O)N(C)C(=O)C2)C1 (stereo not given in full) | inactive | inactive | – | inactive | 4 | – | – | – | MES [7]: 600 mg/kg
C[C@@H]1CCC(=O)C(C(=O)CC2CC(=O)NC2=O)C1 (stereo not given in full) | – | inactive | – | inactive | 2 | 1 | 600 mg/kg | 600 mg/kg | MES [7]: 600 mg/kg
C[C@H]1CC[C@H](O)C([C@H](O)CC2CC(=O)NC(=O)C2)C1 (stereo not given in full) | – | – | inactive | inactive | 0 | 0 | 30 mg/kg | 30 mg/kg | scMet [17]: 600 mg/kg; MES [19]: inactive
C[C@H]1CC([C@H](O)CC2CC(=O)NC(=O)C2)[C@@H](O)[C@@H](C)C1 (stereo not given in full) | – | – | inactive | inactive | 1 | 0 | 100 mg/kg | 100 mg/kg | scMet [17]: 600 mg/kg; scMet [20]: 600 mg/kg
CC(=O)O[C@H](CC1CC(=O)N(C)C(=O)C1)C1C[C@@H](C)C[C@H](C)C1=O (stereo not given in full) | inactive | inactive | inactive | inactive | – | – | – | – | –
C[C@H]1CC([C@H](O)CC2CC(=O)N(Cc3ccccc3)C(=O)C2)[C@@H](O)[C@@H](C)C1 (stereo not given in full) | inactive | inactive | inactive | inactive | – | – | – | – | –
C[C@@H]1CC(C(=O)CC2CC(=O)N(C)C(=O)C2)C(=O)[C@@H](C)C1 (stereo not given in full) | – | inactive | – | – | 1 | 1 | 600 mg/kg | 600 mg/kg | MES [21]: inactive; MES [22]: 600 mg/kg
O=C1CC(CC(=O)C2CCCCC2=O)C(=O)N1 (stereo not given) | – | – | inactive | inactive | 0 | 0 | 600 mg/kg | 600 mg/kg | scMet [23]: inactive
O=C1CC(C[C@@H](O)C2CCCC[C@@H]2O)CC(=O)N1 (stereo not given in full) | – | inactive | inactive | inactive | 0 | 0 | 100 mg/kg | 600 mg/kg | –
CC1CCCC(C(=O)CC2CC(=O)N(C)C(=O)C2)C1=O (stereo in doubt; 2g) | – | – | – | inactive | – | – | – | – | MES [7]: 600 mg/kg
C[C@H]1CCCC(C(=O)CC2CC(=O)NC(=O)C2)C1=O (stereo not given in full) | – | inactive | inactive | inactive | 0 | 0 | 300 mg/kg | – | MES [16]: 100 mg/kg
